From ChEMBL document CHEMBL1147175, “Synthesis of dioxane-based antiviral agents and evaluation of their biological activities as inhibitors of Sindbis virus replication” (Bioorg Med Chem, 2007) come the findings set out here.

Data set [1] can be described thus: Cytotoxicity against BHK cells by XTT assay. As to conditions: hamster. It is filed as cell-based, Mesocricetus auratus. A digest of the protocol: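 Uninfected BHK cells were treated with a range of compound concentrations. Viability was read with an XTT colorimetric kit, where mitochondrial dehydrogenases form a coloured product read at 450 nm.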
In data set [2] the test system is Sindbis virus. Description: Antiviral activity against Sindbis virus replication in BHK cells after 12 hrs by luciferase assay. It is filed as functional, organism-based. A digest of the protocol: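 BHK cells grown to confluency were infected with luciferase-reporter Sindbis virus (SIN-IRES-Luc) at MOI below 1. Medium containing compound below cytotoxic concentrations was then added, and cells were incubated 12 h at 37 °C. Luciferase was measured in cell extracts by luminometer. EC50 is the concentration giving a 50% reduction in virus production.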

In data set [3] the test system is Sindbis virus. Description: Antiviral activity against Sindbis virus replication in BHK cells at 10^-3 mM after 12 hrs by luciferase assay.
The nature of data set [4]: Therapeutic index, ratio of EC50 for Sindbis virus to CC50 for BHK cells. It is filed as cell-based. As to conditions: hamster, read-out: TI. A digest of the protocol:
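Therapeutic index was calculated as the […] (XTT viability of uninfected BHK cells).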

Data set [5] relates to Sindbis virus. Description: Antiviral activity against Sindbis virus replication in BHK cells after 12 hrs by luciferase assay.
Where [6] appears, read: in the assay text read “luciferase assay” for “XTT assay”.

SMILES strings stand for the structures. Active and inactive are the calls of the source. The calls are words filed in the database; no cut-off is given here. Some results are limits rather than exact numbers.

For `OCC[C@@H]1COCCO1`, the half-maximal cytotoxic concentration (CC50) (in general, the concentration giving 50% cytotoxicity) in data set [1] is above 1000 µM. Moreover, in the data set on Sindbis virus [2] (setting [6]), the half-maximal effective concentration (EC50) – broadly, the concentration at which the effect is half-maximal – came out at 1400 µM.
Turning to `OCC[C@H]1COCCO1`, the CC50 in data set [1] was above 1000 µM. In the data set on Sindbis virus [3], the result was inactive.
Compound `C1CSC(C[C@H]2COCCO2)(C[C@H]2COCCO2)SC1` showed a CC50 in data set [1] above 1000 µM. Besides, the outcome in the data set with Sindbis virus [3] was inactive.
Consider `O=CC[C@H]1COCCO1`, for which the CC50 in data set [1] was above 5000 µM. This compound also registered a 50% effective concentration (EC50) with Sindbis virus [2] of 460 µM.
As to `C1CSC(C[C@H]2COCCO2)SC1`, the cytotoxic concentration (CC50) in data set [1] is above 1000 µM. Further, the EC50 in the data set on Sindbis virus [2] (setting [6]) came to 1000 µM.
For `C1CSC(CC[C@@H]2COCCO2)(C[C@@H]2COCCO2)SC1`, the half-maximal cytotoxic concentration (CC50) in data set [1] is above 1000 µM. Moreover, in the data set with Sindbis virus [3], the result was inactive.
As to `CON=C(C[C@@H]1COCCO1)C[C@@H]1COCCO1`, in data set [1], the CC50 is above 1000 µM. For the same compound, the outcome in the data set on Sindbis virus [3] was inactive.
The compound `C(C[C@H]1COCCO1)C[C@H]1COCCO1` came in with a 50% cytotoxic concentration (CC50) in data set [1] above 1000 µM. Further, the outcome in the data set with Sindbis virus [3] was inactive.
Regarding `COc1ccc(CCN(C)CCC[C@](C#N)(c2ccc(OC)c(OC)c2)C(C)C)cc1OC`, a half-maximal response in the data set on Sindbis virus [2] (setting [6]) (EC50) required 1300 µM.
Consider `OC[C@H]1COCCO1`, for which the CC50 in data set [1] was above 5000 µM. For the same compound, the EC50 with Sindbis virus [2] (setting [6]) was 1500 µM.
As for `OC[C@@H]1COCCO1`, in data set [1], the CC50 is above 1000 µM. Besides, in the data set with Sindbis virus [2] (setting [6]), it took 3.4 µM to reach a half-maximal effect (EC50). In addition, the selectivity ratio in data set [4] was above 294.
`c1ccc(CCCC[C@@H]2COCCO2)cc1` came in with a CC50 in data set [1] above 1000 µM. In the data set with Sindbis virus [3], the result was inactive.
`CC(O)[C@H]1COCCO1` (stereo not given in full) gave a CC50 in data set [1] of 1000 µM. It took 99 µM to reach a half-maximal effect in the data set with Sindbis virus [2] (setting [6]) (EC50).
In data set [1], `C(CC[C@@H]1COCCO1)C[C@@H]1COCCO1` had a cytotoxic concentration (CC50) above 1000 µM. The half-maximal effective concentration (EC50) in the data set with Sindbis virus [2] (setting [6]) turned out to be 1500 µM.
Compound `ClCCOC[C@H]1CO1` had a CC50 in data set [1] above 1000 µM. Moreover, in the data set on Sindbis virus [2] (setting [6]), the response was half-maximal at 1000 µM (EC50).
In the same order, the values of `ICC[C@@H]1COCCO1` are above 1000 µM and 250 µM.
`C(CC[C@@H]1COCCO1)CC[C@@H]1COCCO1` registered a 50% cytotoxic concentration (CC50) in data set [1] above 1000 µM. A half-maximal effect with Sindbis virus [2] (setting [6]) (EC50) was put at 1500 µM.
With `O=C(CCC[C@@H]1COCCO1)C[C@@H]1COCCO1`, the result with Sindbis virus [3] was inactive.
Take `C1CSC(CC[C@@H]2COCCO2)SC1`: in data set [1], the half-maximal cytotoxic concentration (CC50) is above 1000 µM. Also, the result in the data set on Sindbis virus [3] was inactive.
Consider `CN(C)CCCN1c2ccccc2Sc2ccc(Cl)cc21` [CHLORPROMAZINE], for which, in data set [1], the CC50 was found to be 100 µM. Also, the 50% effective concentration (EC50) in the data set with Sindbis virus [2] (setting [6]) came out at 8.2 µM.
On to `ClCCOC[C@@H]1CO1`, for which the CC50 in data set [1] was above 5000 µM. The compound also showed a concentration for a half-maximal effect (EC50) in the data set with Sindbis virus [5] of 1000 µM.
In the case of `O=C(CC[C@@H]1COCCO1)C[C@@H]1COCCO1`, the cytotoxic concentration (CC50) in data set [1] was above 1000 µM. Moreover, in the data set on Sindbis virus [3], the outcome was inactive.
Consider `OC(CC[C@@H]1COCCO1)C[C@@H]1COCCO1` (stereo not given in full), for which the half-maximal cytotoxic concentration (CC50) in data set [1] is above 1000 µM. In the data set on Sindbis virus [3], the outcome was inactive.
With `C(C[C@@H]1COCCO1)C[C@H]1COCCO1` (mixture of isomers), the half-maximal cytotoxic concentration (CC50) in data set [1] is above 1000 µM. For the same compound, the outcome in the data set on Sindbis virus [3] was inactive.
In turn, `O=C(C[C@@H]1COCCO1)C[C@@H]1COCCO1` registered a CC50 in data set [1] above 1000 µM. Besides, in the data set on Sindbis virus [3], the outcome was inactive.
Compound `C1CSC(C[C@H]2COCCO2)(C[C@@H]2COCCO2)SC1` came in with a CC50 in data set [1] above 1000 µM. Moreover, the midpoint of the response with Sindbis virus [2] (setting [6]), the EC50, lay at 29 µM.
`OC(C[C@@H]1COCCO1)C[C@@H]1COCCO1` came in with a CC50 in data set [1] above 1000 µM. The same compound yielded an EC50 in the data set with Sindbis virus [2] (setting [6]) of 670 µM.
The compound `ON=C(C[C@@H]1COCCO1)C[C@@H]1COCCO1` had a half-maximal cytotoxic concentration (CC50) in data set [1] above 1000 µM. Further, in the data set on Sindbis virus [3], the result was inactive.
For `OCCC[C@@H]1COCCO1`, in that order: above 1000 µM and “inactive”.
In data set [1], `C(C[C@@H]1COCCO1)C[C@@H]1COCCO1` came in with a CC50 above 1000 µM. In addition, the EC50 in the data set on Sindbis virus [2] (setting [6]) was determined as 14 µM. Moreover, in data set [4], the selectivity ratio was above 71.
